In ChEMBL document CHEMBL1146073, “A pyridazine series of alpha2/alpha3 subtype selective GABA A agonists for the treatment of anxiety” (J Med Chem, 2006):

Tests used:
[1] = target: GABA-A receptor; alpha-3/beta-3/gamma-2 (Homo sapiens) (UniProt P18507+P28472+P34903); assay: Efficacy against recombinant human GABA-Aalpha3 plus beta-3-gamma-2 expressed in L(tk-) cells by whole cell patch clamp method relative to chlordiazepoxide; format: functional, cell-based
Procedure, shortened: (§1)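 Whole-cell patch clamp on αxβ3γ2 receptors stably expressed in L(tk-) cells, measuring the effect on current evoked by an EC20-equivalent of GABA. Reported relative to full agonist chlordiazepoxide (=1.0), or as direct percent modulation of the EC20 control, with inverse agonism given as percent. Mean of at least four independent experiments.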

[2] = target: T1, GABA-A receptor; alpha-1/beta-3/gamma-2 (Homo sapiens) (UniProt P14867+P18507+P28472); assay: Efficacy against recombinant human GABA-Aalpha1 plus beta-3-gamma-2 expressed in L(tk-) cells by whole cell patch clamp method relative to chlordiazepoxide; format: functional, cell-based; procedure, shortened: as §1
[3] = target: T2, GABA-A receptor; alpha-3/beta-3/gamma-2 (Homo sapiens, UniProt P18507+P28472+P34903); assay: Displacement of [3H]Ro-151788 from recombinant human GABA-Aalpha3 receptor plus beta3gamma2; format: protein-complex assay
T2 sequence (P18507 whole entry): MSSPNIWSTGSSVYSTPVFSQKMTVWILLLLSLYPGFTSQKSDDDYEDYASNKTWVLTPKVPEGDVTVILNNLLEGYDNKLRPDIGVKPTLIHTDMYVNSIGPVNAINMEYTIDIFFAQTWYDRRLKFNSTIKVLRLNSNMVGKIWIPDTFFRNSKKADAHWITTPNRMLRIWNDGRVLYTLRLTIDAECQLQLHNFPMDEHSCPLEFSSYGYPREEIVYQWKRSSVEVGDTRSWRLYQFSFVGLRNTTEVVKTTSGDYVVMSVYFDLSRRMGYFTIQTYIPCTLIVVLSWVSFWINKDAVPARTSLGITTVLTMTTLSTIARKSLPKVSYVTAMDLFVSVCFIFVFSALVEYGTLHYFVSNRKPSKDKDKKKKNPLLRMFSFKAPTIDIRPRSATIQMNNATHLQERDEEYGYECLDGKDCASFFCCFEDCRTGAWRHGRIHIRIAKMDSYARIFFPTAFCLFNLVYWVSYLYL
T2 sequence (P28472 whole entry): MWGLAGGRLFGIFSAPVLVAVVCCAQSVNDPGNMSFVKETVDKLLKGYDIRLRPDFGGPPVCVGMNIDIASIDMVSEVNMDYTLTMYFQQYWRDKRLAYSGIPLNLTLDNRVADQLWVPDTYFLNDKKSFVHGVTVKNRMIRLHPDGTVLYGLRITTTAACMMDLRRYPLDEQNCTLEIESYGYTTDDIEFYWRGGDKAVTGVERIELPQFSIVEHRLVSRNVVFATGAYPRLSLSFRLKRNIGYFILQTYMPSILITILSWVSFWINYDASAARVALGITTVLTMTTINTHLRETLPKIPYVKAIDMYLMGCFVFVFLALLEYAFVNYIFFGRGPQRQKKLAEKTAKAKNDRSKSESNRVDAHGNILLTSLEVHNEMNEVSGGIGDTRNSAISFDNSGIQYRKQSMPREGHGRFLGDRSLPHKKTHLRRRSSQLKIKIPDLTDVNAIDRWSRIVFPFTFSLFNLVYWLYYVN
T2 sequence (P34903 whole entry): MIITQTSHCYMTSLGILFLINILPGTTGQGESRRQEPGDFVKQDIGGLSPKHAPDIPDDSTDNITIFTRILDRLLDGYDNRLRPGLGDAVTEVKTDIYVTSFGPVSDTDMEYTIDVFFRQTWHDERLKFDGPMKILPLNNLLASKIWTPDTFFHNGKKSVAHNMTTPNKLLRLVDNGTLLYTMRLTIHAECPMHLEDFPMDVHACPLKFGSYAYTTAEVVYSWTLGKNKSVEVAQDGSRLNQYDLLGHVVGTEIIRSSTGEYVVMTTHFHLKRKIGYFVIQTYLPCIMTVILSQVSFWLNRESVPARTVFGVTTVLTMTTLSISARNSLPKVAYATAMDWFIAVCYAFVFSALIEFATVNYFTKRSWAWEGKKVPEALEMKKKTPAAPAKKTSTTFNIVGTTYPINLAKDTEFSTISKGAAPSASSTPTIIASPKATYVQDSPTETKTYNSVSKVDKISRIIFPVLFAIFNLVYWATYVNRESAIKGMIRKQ
Procedure, shortened: (§2)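 Benzodiazepine-site binding on stably transfected αxβ3γ2 receptors (x = 1, 2, 3 or 5). Inhibition curves run with [3H]Ro15-1788 at roughly twice its Kd. Ki derived by Cheng-Prusoff equation. Mean of three to six determinations.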

[4] = target: T3, GABA-A receptor; alpha-5/beta-3/gamma-2 (Homo sapiens, UniProt P18507+P28472+P31644); assay: Displacement of [3H]Ro-151788 from recombinant human GABA-Aalpha5 receptor plus beta3gamma2; format: protein-complex assay; procedure, shortened: as §2
T3 sequence (P18507 whole entry): T2 sequence (P18507 whole entry)
T3 sequence (P28472 whole entry): T2 sequence (P28472 whole entry)
T3 sequence (P31644 whole entry): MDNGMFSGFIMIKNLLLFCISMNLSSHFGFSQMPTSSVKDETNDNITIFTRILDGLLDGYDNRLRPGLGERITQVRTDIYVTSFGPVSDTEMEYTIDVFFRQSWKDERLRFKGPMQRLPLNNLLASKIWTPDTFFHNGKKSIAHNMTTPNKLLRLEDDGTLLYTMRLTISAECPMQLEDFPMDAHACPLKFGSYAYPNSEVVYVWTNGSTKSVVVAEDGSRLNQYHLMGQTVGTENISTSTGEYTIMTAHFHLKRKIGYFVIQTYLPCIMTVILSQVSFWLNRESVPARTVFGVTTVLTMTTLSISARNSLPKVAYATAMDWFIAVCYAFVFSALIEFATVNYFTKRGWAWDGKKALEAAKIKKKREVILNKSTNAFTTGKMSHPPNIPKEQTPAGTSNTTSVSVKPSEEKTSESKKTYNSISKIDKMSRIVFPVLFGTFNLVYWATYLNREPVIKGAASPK

[5] = Stability in rat assessed as liver microsomal turnover; format: ADME, Microsome; conditions: liver microsomes, read-out: Stability
Procedure, shortened: (§3)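 Test compound at 1 µM, with diazepam as control, incubated 0.25 h with pooled liver microsomes at 0.5 mg/mL protein. Compound remaining quantified by LC/MS/MS. Turnover is the mean of three determinations.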

[6] = Stability in dog assessed as liver microsomal turnover; format: ADME, Canis lupus familiaris; conditions: liver microsomes, read-out: Stability; procedure, shortened: as §3
[7] = Plasma clearance in rat; format: ADME, organism-based
Procedure, shortened: (§4)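 Pharmacokinetics from six animals per species: three dosed iv and three dosed po.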

[8] = Half life in rat; format: ADME, organism-based; conditions: in vivo; procedure, shortened: as §4
[9] = Oral bioavailability in rat; format: ADME, organism-based; conditions: in vivo; procedure, shortened: as §4
[10] = target: GABA-A receptor; anion channel (Rattus norvegicus) (UniProt O09028+P15431+P18506+P18508+P19969+P20236+P23574+P23576+P28471+P28473+P30191+P62813+P63079+P63138+Q91ZM7+Q9ES14); assay: Receptor occupancy in vivo by displacement of [3H]Ro 15-1788 binding from GABA-A receptor in rat, po; format: functional, organism-based
Procedure, shortened: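 Rat in vivo occupancy measured by [3H]Ro 15-1788 binding after oral dosing. Rats taken as a subgroup after the plus-maze trial, i.e. 30 min post-dose or later. ED50 derived from dose-dependent occupancy. Mean ± SEM, n = 5-10/group.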

[11] = target: GABA-A receptor; alpha-2/beta-3/gamma-2 (Homo sapiens) (UniProt P18507+P28472+P47869); assay: Efficacy against recombinant human GABA-Aalpha2 plus beta-3-gamma-2 expressed in L(tk-) cells by whole cell patch clamp method relative to chlordiazepoxide; format: functional, cell-based; procedure, shortened: as §1
[12] = Stability in human assessed as liver microsomal turnover; format: ADME, Microsome; conditions: liver microsomes, read-out: Stability; procedure, shortened: as §3
[13] = target: T1, GABA-A receptor; alpha-1/beta-3/gamma-2 (Homo sapiens); assay: Efficacy against recombinant human GABA-Aalpha1 plus beta-3-gamma-2 expressed in L(tk-) cells by whole cell patch clamp method; format: functional, cell-based; procedure, shortened: as §1
[14] = target: T4, GABA-A receptor; alpha-5/beta-3/gamma-2 (Homo sapiens) (UniProt P18507+P28472+P31644); assay: Efficacy against recombinant human GABA-Aalpha5 plus beta-3-gamma-2 expressed in L(tk-) cells by whole cell patch clamp method; format: functional, cell-based; procedure, shortened: as §1
[15] = target: T4, GABA-A receptor; alpha-5/beta-3/gamma-2 (Homo sapiens); assay: Efficacy against recombinant human GABA-Aalpha5 plus beta-3-gamma-2 expressed in L(tk-) cells by whole cell patch clamp method relative to chlordiazepoxide; format: functional, cell-based; procedure, shortened: as §1
[16] = target: T5, GABA-A receptor; alpha-1/beta-3/gamma-2 (Homo sapiens, UniProt P14867+P18507+P28472); assay: Displacement of [3H]Ro-151788 from recombinant human GABA-Aalpha1 receptor plus beta3gamma2; format: protein-complex assay; procedure, shortened: as §2
T5 sequence (P14867 whole entry): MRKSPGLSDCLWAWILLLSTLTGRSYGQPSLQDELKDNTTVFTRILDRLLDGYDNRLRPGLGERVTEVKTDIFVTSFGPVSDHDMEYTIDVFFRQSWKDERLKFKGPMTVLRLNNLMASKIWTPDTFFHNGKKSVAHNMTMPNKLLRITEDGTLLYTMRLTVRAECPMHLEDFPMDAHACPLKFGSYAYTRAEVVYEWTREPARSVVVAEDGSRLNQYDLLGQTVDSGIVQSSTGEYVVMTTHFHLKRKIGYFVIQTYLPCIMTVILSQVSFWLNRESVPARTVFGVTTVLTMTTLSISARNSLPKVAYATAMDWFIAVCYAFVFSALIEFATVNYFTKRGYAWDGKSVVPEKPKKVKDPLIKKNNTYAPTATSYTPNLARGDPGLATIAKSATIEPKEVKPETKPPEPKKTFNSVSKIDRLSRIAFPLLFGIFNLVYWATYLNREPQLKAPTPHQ
T5 sequence (P18507 whole entry): T2 sequence (P18507 whole entry)
T5 sequence (P28472 whole entry): T2 sequence (P28472 whole entry)

Compound	Efficacy [1]	Efficacy [2]	Ki [3] [nM]	Ki [4] [nM]	metabolised [5] [%]	metabolised [6] [%]	clearance [7] [mL/min/kg]	half-life [8] [h]	bioavailability [9] [%]	Occ50 [10] [mg/kg]	Efficacy [11]	metabolised [12] [%]	Efficacy [13] [%]	Efficacy [14] [%]	Efficacy [15]	Activity [10] [mg/kg]	Ki [16] [nM]
Fc1ccccc1-c1cc(-c2ccc(F)c(-c3ncccc3F)c2)cnn1	0.31	0.11	0.9	0.5	11	34											
Fc1ccc(-c2cc(-c3ccc(F)c(-c4ncc(F)cc4F)c3)cnn2)cc1	0.21	0.02	5.6	3.8	7	20											
Fc1cnc(-c2cc(-c3cnnc(-c4ccccc4F)c3)ccc2F)c(F)c1	0.4		1.7	0.7	22	31	30	2.2	11	3	0.2	8	-20	-20			
Fc1cnc(-c2cc(-c3cnnc(-c4ncccc4F)c3)ccc2F)c(F)c1	0.17		1.7	3.2	< 5							< 5	-26		0.14	< 0.2	0.4
Fc1ccc(-c2cnnc(-c3c(F)cncc3F)c2)cc1-c1ncccc1F	0.39		3.2	3	9	9				< 0.2		9	-7				0.8
Fc1ccc(-c2cnnc(-c3c(F)cccc3F)c2)cc1-c1ncccc1F	0.24		0.4	0.3	19	24						13	-5				0.1
Fc1cnccc1-c1cc(-c2ccc(F)c(-c3ncccc3F)c2)cnn1	0.58		5.6	7.7	17	8	91	0.8	5	7.2	0.24	8	-8	-3			0.9
Fc1ccc(-c2cc(-c3ccc(F)c(-c4ncc(F)cc4F)c3)cnn2)c(F)c1	0.42	0.07	3.1	1.4	13	18				4.6		< 5					
Fc1ccc(-c2cnnc(-c3ncccc3F)c2)cc1-c1ncccc1F	0.4		1.4	2.4	3	2						5	-30			0.5	0.5
Fc1cnc(-c2cc(-c3cnnc(-c4ccncc4F)c3)ccc2F)c(F)c1	0.41		8.2	5.6	23					15.3		< 5	-7				3.5
